How the values were obtained:
[1] = system: Plasmodium falciparum; test: Antimalarial activity after 48 hrs against chloroquine-sensitive Plasmodium falciparum 3D7 by [3H]hypoxanthine uptake; assay type: functional, organism-based
In short: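 Asynchronous culture (65-75% rings, 0.5% parasitemia, 2.5% final hematocrit) in RPMI 1640 with 0.5% Albumax II, 0.2% glucose, 0.03% L-glutamine and 5 µM hypoxanthine. Triplicate wells with a 3-fold series of 10.0–0.0412 µg/mL; final DMSO ≤0.01%. 37 °C, 5% CO2: 24 h, then 0.2 µCi/well [3H]hypoxanthine for a further 24 h. Frozen, harvested, scintillation-counted. IC50 from curve fit; mean of 2–3 experiments.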

[2] = system: Plasmodium falciparum; test: Antimalarial activity after 48 hrs against chloroquine-resistant Plasmodium falciparum K1 by [3H]hypoxanthine uptake; assay type: functional, organism-based
In short: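 Asynchronous P. falciparum K1 culture (65-75% ring stage, 0.5% parasitemia; chloroquine, pyrimethamine, cycloguanil resistant) at 2.5% hematocrit in RPMI 1640 with 0.5% Albumax II, glucose, L-glutamine, 5 µM hypoxanthine. Triplicate 3-fold dilutions 10.0–0.0412 µg/mL, DMSO ≤0.01% final, 37 °C, 5% CO2. [3H]-hypoxanthine (0.2 µCi/well) added at 24 h, incorporation counted after further 24 h. IC50 by curve fit, 2–3 experiments.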

[3] = system: KB; test: Cytotoxicity against human KB cells after 48 hrs by alamar blue assay; assay type: cell-based
[4] = Selectivity index, ratio of IC50 for human KB cells to IC50 for chloroquine-sensitive Plasmodium falciparum 3D7; assay type: toxicity, cell-based; conditions: read-out: Ratio IC50
In short: (§1)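 KB IC50 divided by the parasite IC50 (K1 or 3D7). KB cells seeded at 4×10^4 cells/mL in RPMI 1640 with 10% heat-inactivated FCS and grown 24 h. Triplicate dilution series then added for 72 h. AlamarBlue for 2–4 h, fluorescence ex 530/em 585 nm, IC50 by curve fit. Podophyllotoxin as positive control.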

[5] = Selectivity index, ratio of IC50 for human KB cells to IC50 for chloroquine-resistant Plasmodium falciparum K1; assay type: toxicity, cell-based; conditions: read-out: Ratio IC50; in short: as §1
[6] = Resistant index, ratio of IC50 for chloroquine-resistant Plasmodium falciparum K1 to IC50 for chloroquine-sensitive Plasmodium falciparum 3D7; assay type: functional
In short: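 IC50 against K1 divided by IC50 against 3D7 (drug-sensitive NF54 clone). Both from [3H]-hypoxanthine incorporation over 48 h: asynchronous cultures at 0.5% parasitemia, 2.5% hematocrit, 3-fold dilutions 10.0–0.0412 µg/mL in triplicate. Label added at 24 h. Means of 2–3 independent experiments.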

COc1ccc2c(c1)[n+]([O-])c(C#N)c(-c1ccc(OC(F)(F)F)cc1)[n+]2[O-]
IC50 [1]: 930 nM
IC50 [2]: 1250 nM
IC50 [3]: 8250 nM
selectivity ratio [4]: 8.87
selectivity ratio [5]: 6.58
Ratio IC50 [6]: 1.35

COc1ccc(-c2c(C#N)[n+]([O-])c3cc(C)c(C)cc3[n+]2[O-])cc1
IC50 [1]: 3020 nM

CCOC(=O)c1c(-c2ccc(C)cc2)[n+]([O-])c2ccccc2[n+]1[O-]
IC50 [1]: > 10000 nM

COc1ccc(-c2c(C#N)[n+]([O-])c3cc(Cl)c(Cl)cc3[n+]2[O-])cc1
IC50 [1]: > 20000 nM

N#Cc1c(-c2ccccc2)[n+]([O-])c2ccc(Cl)cc2[n+]1[O-]
IC50 [1]: > 5000 nM

Cc1cc2c(cc1C)[n+]([O-])c(-c1ccc(OC(F)(F)F)cc1)c(C#N)[n+]2[O-]
IC50 [1]: > 5000 nM

COc1ccc2c(c1)[n+]([O-])c(C#N)c(-c1ccc(F)cc1)[n+]2[O-]
IC50 [1]: 870 nM
IC50 [2]: 360 nM
IC50 [3]: 18500 nM
selectivity ratio [4]: 21.3
selectivity ratio [5]: 50.9
Ratio IC50 [6]: 0.42

COc1cc([C@@H]2c3cc4c(cc3[C@H](O)[C@H]3COC(=O)[C@H]23)OCO4)cc(OC)c1OC [PODOFILOX]
IC50 [3]: 3 nM

N#Cc1c(-c2ccccc2)[n+]([O-])c2ccc(F)cc2[n+]1[O-]
IC50 [1]: > 10000 nM

N#Cc1c(-c2ccc(Cl)cc2)[n+]([O-])c2ccc(C(F)(F)F)cc2[n+]1[O-]
IC50 [1]: 1560 nM
IC50 [2]: 1770 nM
IC50 [3]: 2760 nM
selectivity ratio [4]: 1.77
selectivity ratio [5]: 1.56
Ratio IC50 [6]: 1.13

COc1ccc2c(c1)[n+]([O-])c(C#N)c(-c1ccc(Cl)cc1)[n+]2[O-]
IC50 [1]: 730 nM
IC50 [2]: 470 nM
IC50 [3]: 17500 nM
selectivity ratio [4]: 24
selectivity ratio [5]: 37.5
Ratio IC50 [6]: 0.64

O=C(O)c1c(-c2ccc(Cl)cc2)[n+]([O-])c2ccccc2[n+]1[O-]
IC50 [1]: > 10000 nM

COc1ccc(-c2c(C#N)[n+]([O-])c3cc(OC)ccc3[n+]2[O-])cc1
IC50 [1]: 2290 nM

CCOC(=O)c1c(-c2ccccc2)[n+]([O-])c2ccccc2[n+]1[O-]
IC50 [1]: > 10000 nM

COc1ccc2c(c1)[n+]([O-])c(C#N)c(-c1ccc(C)cc1)[n+]2[O-]
IC50 [1]: 810 nM
IC50 [2]: 2290 nM
IC50 [3]: 17000 nM
selectivity ratio [4]: 20.9
selectivity ratio [5]: 7.39
Ratio IC50 [6]: 2.83

N#Cc1c(-c2ccc(OC(F)(F)F)cc2)[n+]([O-])c2ccc(C(F)(F)F)cc2[n+]1[O-]
IC50 [1]: 1930 nM
IC50 [2]: 550 nM
IC50 [3]: 13400 nM
selectivity ratio [4]: 6.97
selectivity ratio [5]: 24.4
Ratio IC50 [6]: 0.28

N#Cc1c(-c2ccc(F)cc2)[n+]([O-])c2ccc(F)cc2[n+]1[O-]
IC50 [1]: 5780 nM

Cc1ccc2c(c1)[n+]([O-])c(C#N)c(-c1ccc(F)cc1)[n+]2[O-]
IC50 [1]: 880 nM
IC50 [2]: 370 nM
IC50 [3]: 11200 nM
selectivity ratio [4]: 12.7
selectivity ratio [5]: 30.4
Ratio IC50 [6]: 0.42

CCOC(=O)c1c(-c2ccccc2)[n+]([O-])c2ccc(C)cc2[n+]1[O-]
IC50 [1]: > 10000 nM

COC(=O)c1ccc(-c2c(C#N)[n+]([O-])c3cc(F)ccc3[n+]2[O-])cc1
IC50 [1]: > 20000 nM

COc1ccc(-c2c(C#N)[n+]([O-])c3cc(C(F)(F)F)ccc3[n+]2[O-])cc1
IC50 [1]: 2440 nM

N#Cc1c(-c2ccc(OC(F)(F)F)cc2)[n+]([O-])c2cc(Cl)c(Cl)cc2[n+]1[O-]
IC50 [1]: > 10000 nM

N#Cc1c(-c2ccccc2)[n+]([O-])c2ccc(C(F)(F)F)cc2[n+]1[O-]
IC50 [1]: 330 nM
IC50 [2]: 180 nM
IC50 [3]: 2820 nM
selectivity ratio [4]: 8.55
selectivity ratio [5]: 15.7
Ratio IC50 [6]: 0.55

COC(=O)c1ccc(-c2c(C#N)[n+]([O-])c3ccccc3[n+]2[O-])cc1
IC50 [1]: 6540 nM

CCOC(=O)c1c(-c2ccccc2)[n+]([O-])c2cc(F)c(F)cc2[n+]1[O-]
IC50 [1]: > 10000 nM

N#Cc1c(-c2ccc(F)cc2)[n+]([O-])c2ccc(C(F)(F)F)cc2[n+]1[O-]
IC50 [1]: 660 nM
IC50 [2]: 520 nM
IC50 [3]: 2850 nM
selectivity ratio [4]: 4.32
selectivity ratio [5]: 5.48
Ratio IC50 [6]: 0.79

N#Cc1c(-c2ccc(Cl)cc2)[n+]([O-])c2ccc(F)cc2[n+]1[O-]
IC50 [1]: 4210 nM

Cc1ccc2c(c1)[n+]([O-])c(C#N)c(-c1ccc(OC(F)(F)F)cc1)[n+]2[O-]
IC50 [1]: 750 nM
IC50 [2]: 380 nM
IC50 [3]: 8120 nM
selectivity ratio [4]: 10.8
selectivity ratio [5]: 21.4
Ratio IC50 [6]: 0.51

COc1ccc(-c2c(C#N)[n+]([O-])c3ccccc3[n+]2[O-])cc1
IC50 [1]: 3140 nM

Cc1ccc(-c2c(C(=O)O)[n+]([O-])c3ccccc3[n+]2[O-])cc1
IC50 [1]: > 10000 nM

COc1ccc(-c2c(C#N)[n+]([O-])c3cc(Cl)ccc3[n+]2[O-])cc1
IC50 [1]: > 10000 nM

Cc1ccc2c(c1)[n+]([O-])c(C#N)c(-c1ccc(Cl)cc1)[n+]2[O-]
IC50 [1]: 480 nM
IC50 [2]: 190 nM
IC50 [3]: 9250 nM
selectivity ratio [4]: 19.3
selectivity ratio [5]: 49.5
Ratio IC50 [6]: 0.39

Cc1ccc(-c2c(C#N)[n+]([O-])c3ccccc3[n+]2[O-])cc1
IC50 [1]: 3460 nM

COc1ccc(-c2c(C#N)[n+]([O-])c3cc(C)ccc3[n+]2[O-])cc1
IC50 [1]: 2770 nM

Cc1ccc(-c2c(C#N)[n+]([O-])c3cc(C)ccc3[n+]2[O-])cc1
IC50 [1]: 1300 nM
IC50 [2]: 950 nM
IC50 [3]: 25000 nM
selectivity ratio [4]: 19.2
selectivity ratio [5]: 26.2
Ratio IC50 [6]: 0.73

N#Cc1c(-c2ccccc2)[n+]([O-])c2ccccc2[n+]1[O-]
IC50 [1]: 2350 nM

Cc1ccc(-c2c(C#N)[n+]([O-])c3cc(C(F)(F)F)ccc3[n+]2[O-])cc1
IC50 [1]: 720 nM
IC50 [2]: 870 nM
IC50 [3]: 3170 nM
selectivity ratio [4]: 4.4
selectivity ratio [5]: 3.64
Ratio IC50 [6]: 1.21

N#Cc1c(-c2ccc(Cl)cc2)[n+]([O-])c2ccc(Cl)cc2[n+]1[O-]
IC50 [1]: > 5000 nM

Cc1ccc2c(c1)[n+]([O-])c(C#N)c(-c1ccccc1)[n+]2[O-]
IC50 [1]: 1550 nM
IC50 [2]: 740 nM
IC50 [3]: 11600 nM
selectivity ratio [4]: 7.52
selectivity ratio [5]: 15.8
Ratio IC50 [6]: 0.48

CCOC(=O)c1c(-c2ccc(Cl)cc2)[n+]([O-])c2ccccc2[n+]1[O-]
IC50 [1]: > 10000 nM

Cc1ccc(-c2c(C#N)[n+]([O-])c3cc(F)ccc3[n+]2[O-])cc1
IC50 [1]: > 10000 nM

CCOC(=O)c1c(-c2ccccc2)[n+]([O-])c2ccc(Cl)cc2[n+]1[O-]
IC50 [1]: 3220 nM

Cc1cc2c(cc1C)[n+]([O-])c(-c1ccc(F)cc1)c(C#N)[n+]2[O-]
IC50 [1]: 1260 nM
IC50 [2]: 930 nM
IC50 [3]: 18800 nM
selectivity ratio [4]: 14.9
selectivity ratio [5]: 20.4
Ratio IC50 [6]: 0.73

COC(=O)c1ccc(-c2c(C#N)[n+]([O-])c3cc(Cl)ccc3[n+]2[O-])cc1
IC50 [1]: > 20000 nM

CCOC(=O)c1c(-c2ccccc2)[n+]([O-])c2cc(Cl)c(Cl)cc2[n+]1[O-]
IC50 [1]: > 7000 nM

N#Cc1c(-c2ccc(F)cc2)[n+]([O-])c2ccc(Cl)cc2[n+]1[O-]
IC50 [1]: 5830 nM

COC(=O)c1ccc(-c2c(C#N)[n+]([O-])c3cc(C)ccc3[n+]2[O-])cc1
IC50 [1]: 2150 nM

N#Cc1c(-c2ccc(Cl)cc2)[n+]([O-])c2ccccc2[n+]1[O-]
IC50 [1]: 1010 nM
IC50 [2]: 410 nM
IC50 [3]: 9730 nM
selectivity ratio [4]: 9.63
selectivity ratio [5]: 23.6
Ratio IC50 [6]: 0.41

N#Cc1c(-c2ccc(OC(F)(F)F)cc2)[n+]([O-])c2ccc(Cl)cc2[n+]1[O-]
IC50 [1]: 710 nM
IC50 [2]: 930 nM
IC50 [3]: 2350 nM
selectivity ratio [4]: 3.31
selectivity ratio [5]: 2.53
Ratio IC50 [6]: 1.31

Cc1ccc(-c2c(C#N)[n+]([O-])c3cc(Cl)ccc3[n+]2[O-])cc1
IC50 [1]: > 10000 nM

COC(=O)c1ccc(-c2c(C#N)[n+]([O-])c3cc(OC)ccc3[n+]2[O-])cc1
IC50 [1]: 3160 nM

N#Cc1c(-c2ccc(OC(F)(F)F)cc2)[n+]([O-])c2ccc(F)cc2[n+]1[O-]
IC50 [1]: 1700 nM
IC50 [2]: > 8000 nM
IC50 [3]: 2610 nM
selectivity ratio [4]: 1.54

COC(=O)c1ccc(-c2c(C#N)[n+]([O-])c3cc(C(F)(F)F)ccc3[n+]2[O-])cc1
IC50 [1]: 2030 nM

CCOC(=O)c1c(-c2ccccc2)[n+]([O-])c2cc(C)c(C)cc2[n+]1[O-]
IC50 [1]: 1180 nM
IC50 [2]: > 10000 nM
IC50 [3]: > 60000 nM
selectivity ratio [4]: > 50

CCOC(=O)c1c(-c2ccccc2)[n+]([O-])c2ccc(OC)cc2[n+]1[O-]
IC50 [1]: > 10000 nM

N#Cc1c(-c2ccc(F)cc2)[n+]([O-])c2cc(Cl)c(Cl)cc2[n+]1[O-]
IC50 [1]: > 10000 nM

N#Cc1c(-c2ccc(F)cc2)[n+]([O-])c2ccccc2[n+]1[O-]
IC50 [1]: 3910 nM

CCN(CC)CCCC(C)Nc1ccnc2cc(Cl)ccc12 (stereo not given) [CHLOROQUINE]
IC50 [3]: 110000 nM

COc1ccc(-c2c(C#N)[n+]([O-])c3cc(F)ccc3[n+]2[O-])cc1
IC50 [1]: > 20000 nM

Reference: ChEMBL document CHEMBL1140972, “Synthesis and structure-activity relationship of 3-phenylquinoxaline 1,4-di-N-oxide derivatives as antimalarial agents” (Eur J Med Chem, 2008)
